Consider three compounds from ChEMBL document CHEMBL1143412, “RSV604, a novel inhibitor of respiratory syncytial virus replication” (Antimicrob Agents Chemother, 2007).

Some results are limits rather than exact numbers.

As a reminder, the EC50 is the midpoint of the concentration-response curve. As a reminder, the CC50 is the concentration at which the toxic effect on the cells reaches its halfway point. A high value points to lower toxicity to the cells.

Series [1] relates to Respiratory syncytial virus. As to the kind of experiment: Antiviral activity against RSV A2 infected human Hep2 cells after 5 days by plaque reduction assay. Format: functional, organism-based. The following applies: A2, HEp-2, 120 h. The gist of the method:
(§1)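 HEp-2 monolayers in six-well plates infected with 0.2 ml of 500 PFU/ml virus. After 2 h, overlaid with DMEM, 2% FBS, 0.6% agarose plus compound dilution series. Incubated 5 days, formaldehyde-fixed, plaques stained with methylene blue or immunostained and counted. Activity expressed as percent of plaques in untreated infected wells.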
For orientation: Plaques are areas of infected cells; plaque reduction assays count them against a control.

The subject of series [2] is Respiratory syncytial virus. The experiment in a line: Antiviral activity against RSV RSS infected human Hep2 cells assessed as reduction of viral antigen synthesis after 3 days by ELISA. Format: functional, organism-based. The following applies: HEp-2, 72 h. In a few lines:
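HEp-2 cells seeded at 5 × 10³ per well in DMEM/10% FBS for 24 h, infected with RSV RSS at MOI about 0.02, serial compound dilutions for 3 days. Cells fixed and permeabilised in methanol-acetone, blocked in milk-Tween. Probed with mouse anti-RSV monoclonal then HRP anti-mouse. Developed with o-phenylenediamine/H2O2, absorbance […].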

The subject of series [3] is Respiratory syncytial virus. The experiment in a line: Antiviral activity against RSV Long infected human Hep2 cells after 5 days by plaque reduction assay. Format: functional, organism-based. The following applies: HEp-2, 120 h. The gist of the method:
as §1

Series [4] can be described thus: Cytotoxicity against RSV RSS infected human Hep2 cells after 6 days by XTT assay. Format: cell-based, HEp-2.
Series [5] relates to Respiratory syncytial virus. The experiment in a line: Antiviral activity against RSV RSS infected human Hep2 cells assessed as inhibition of virus-induced cell death after 6 days by XTT assay. Format: functional, organism-based. The following applies: HEp-2, 144 h. The gist of the method:
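HEp-2 cells seeded at 4 × 10³ per well in DMEM with 10% FBS, infected next day with RSV RSS dosed to give about 80% cytopathic effect by day 6. Serial compound dilutions (top 10 μM, 0.5% DMSO) present throughout. Viability read by XTT reduction after 6 days. EC50 taken as 50% reduction in virus-induced cell death.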

The subject of series [6] is Respiratory syncytial virus. The experiment in a line: Antiviral activity against RSV RSS infected human Hep2 cells after 5 days by plaque reduction assay. Format: functional, organism-based. The following applies: HEp-2, 120 h. In a few lines:
as §1

A short description of series [7]: Therapeutic index, CC50 for human Hep2 cells to EC50 for RSV RSS. Format: cell-based, HEp-2. The following applies: read-out: Ratio CC50/EC50. In a few lines:
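Ratio of CC50 from uninfected HEp-2 XTT control plates to EC50 from RSV RSS-infected XTT plates, both read after 6 days.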

For series [8], the system named is Respiratory syncytial virus. The experiment in a line: Drug resistance, ratio of EC50 for plaque picked A-33903-resistant RSV RSS from passage 2 to EC50 for DMSO-passaged wild type RSV RSS. Format: functional.
The test system of series [9] is Respiratory syncytial virus. As to the kind of experiment: Antiviral activity against DMSO-passaged wild type RSV RSS infected human Hep2 cells by plaque reduction assay. Format: functional, organism-based. The following applies: HEp-2. In a few lines:
as §1

In series [10] the test system is Respiratory syncytial virus. The experiment in a line: Antiviral activity against plaque picked A-33903-resistant RSV RSS from passage 2 in human Hep2 cells by plaque reduction assay. Format: functional, organism-based. The following applies: HEp-2. The gist of the method: as §1
The subject of series [11] is Respiratory syncytial virus. The experiment in a line: Antiviral activity against RSV B infected human Hep2 cells after 5 days by plaque reduction assay. Format: functional, organism-based. The following applies: HEp-2, 120 h. In a few lines: as §1
Series [12] relates to Respiratory syncytial virus. As to the kind of experiment: Antiviral activity against plaque picked RSV604-resistant RSV RSS from passage 2 in human Hep2 cells by plaque reduction assay. Format: functional, organism-based. The following applies: HEp-2. The gist of the method:
as §1

Series [13] has as its system Respiratory syncytial virus. As to the kind of experiment: Drug resistance, ratio of EC50 for plaque picked RSV604-resistant RSV RSS from passage 2 to EC50 for DMSO-passaged wild type RSV RSS. Format: functional.

For the compound `COc1ccccc1C(=O)NC1N=C(c2ccccc2)c2ccccc2NC1=O` (stereo unspecified), the EC50 in [1] worked out at 1.2 µM; in [2], 1.1 µM; in [3] it was 1.2 µM; in series [5], 3 µM; in series [6], 1.4 µM. Also, in [4], the CC50 at 144 h is > 50 µM. Moreover, the selectivity ratio in series [7] is > 16.

With `COc1cc([N+](=O)[O-])ccc1C(=O)N[C@H]1N=C(c2ccccc2)c2ccccc2NC1=O`, the EC50 in series [2] turned out to be 0.5 µM; in series [3], 0.57 µM; in [5], 0.9 µM; in [9] it was 0.4 µM; in series [10], 1.3 µM; in series [6] it was 0.8 µM. In addition, the EC50 in series [11] turned out to be 0.23 µM. Moreover, the CC50 at 144 h in series [4] was > 50 µM. Besides, the “fold change (FC)” value in series [8] came out at 3.3. The selectivity ratio in series [7] was > 55.

On to `NC(=O)c1ncn([C@@H]2O[C@H](CO)[C@@H](O)[C@H]2O)n1` [RIBAVIRIN], for which the EC50 in series [1] stood at 19 µM; in series [2], 25.3 µM; in [3], 16.8 µM; in series [12] it was 17.6 µM; in series [5], 11.5 µM; in series [9], 20.7 µM. Also, the EC50 in series [6] came out at 13.3 µM; in series [11], 29 µM. In addition, the “fold change (FC)” value in [13] was found to be 0.85.
